From ChEMBL document CHEMBL2086356, “Identification of a novel family of BRAF(V600E) inhibitors” (J Med Chem, 2012)
Activity calls are given as the source filed them. No cut-off for these calls is given here.

Tests used:
[1] = biological target: Serine/threonine-protein kinase B-raf (Homo sapiens, UniProt P15056, V600E); experiment: Inhibition of human 6x-His tagged BRAF V600E mutant expressed in Sf9 cells by ELISA based kinase assay
Procedure, shortened: (§1)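 Enzyme at about 28–30 nM was preincubated with compound for 1 h at RT, then added to glutathione-plate-bound GST-MEK-His (50 μg/mL). Reaction in HEPES pH 7.0 with MgCl2 and 100 μM ATP ran 30 min at 37 °C. Read-out was anti-phospho-MEK1/2 then HRP chemiluminescence. Run in duplicate or triplicate; IC50 from a four-parameter logistic fit.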

[2] = biological target: T1, Serine/threonine-protein kinase B-raf (Homo sapiens, UniProt P15056); experiment: Inhibition of human 6x-His tagged wild type BRAF expressed in Sf9 cells by ELISA based kinase assay; procedure, shortened: as §1
T1 sequence (P15056 whole entry): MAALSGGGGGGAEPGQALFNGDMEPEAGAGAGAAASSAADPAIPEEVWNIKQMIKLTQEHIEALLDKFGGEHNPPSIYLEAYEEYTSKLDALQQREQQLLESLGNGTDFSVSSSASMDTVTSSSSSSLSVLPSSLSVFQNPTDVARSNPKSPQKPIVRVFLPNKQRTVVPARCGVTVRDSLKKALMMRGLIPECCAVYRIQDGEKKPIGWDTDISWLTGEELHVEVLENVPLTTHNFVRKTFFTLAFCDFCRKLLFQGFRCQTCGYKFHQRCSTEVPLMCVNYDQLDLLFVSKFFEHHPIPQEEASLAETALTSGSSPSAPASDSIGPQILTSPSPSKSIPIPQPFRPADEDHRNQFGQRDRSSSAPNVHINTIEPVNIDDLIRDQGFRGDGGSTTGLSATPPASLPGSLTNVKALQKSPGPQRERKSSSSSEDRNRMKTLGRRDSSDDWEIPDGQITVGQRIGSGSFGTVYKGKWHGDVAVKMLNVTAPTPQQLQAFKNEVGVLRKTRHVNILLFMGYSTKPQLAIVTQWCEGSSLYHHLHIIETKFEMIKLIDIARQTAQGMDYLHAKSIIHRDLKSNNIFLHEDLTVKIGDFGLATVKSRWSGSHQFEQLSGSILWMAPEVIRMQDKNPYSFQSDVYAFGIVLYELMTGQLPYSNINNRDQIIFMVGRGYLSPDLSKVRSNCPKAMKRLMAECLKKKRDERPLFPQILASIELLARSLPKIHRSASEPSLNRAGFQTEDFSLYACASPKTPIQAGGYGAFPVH

Homo sapiens [3] = species on record: Homo sapiens; experiment: Selectivity ratio of IC50 for human 6x-His tagged wild type BRAF to IC50 for human 6x-His tagged BRAF V600E mutant
[4] = biological target: Phosphatidylinositol 4,5-bisphosphate 3-kinase catalytic subunit alpha isoform (Homo sapiens) (UniProt P42336); experiment: Inhibition of PI3Kalpha assessed as residual activity at 1 uM
Phosphatidylinositol 4,5-bisphosphate 3-kinase catalytic subunit alpha isoform (Homo sapiens), sequence (P42336 whole entry, canonical isoform): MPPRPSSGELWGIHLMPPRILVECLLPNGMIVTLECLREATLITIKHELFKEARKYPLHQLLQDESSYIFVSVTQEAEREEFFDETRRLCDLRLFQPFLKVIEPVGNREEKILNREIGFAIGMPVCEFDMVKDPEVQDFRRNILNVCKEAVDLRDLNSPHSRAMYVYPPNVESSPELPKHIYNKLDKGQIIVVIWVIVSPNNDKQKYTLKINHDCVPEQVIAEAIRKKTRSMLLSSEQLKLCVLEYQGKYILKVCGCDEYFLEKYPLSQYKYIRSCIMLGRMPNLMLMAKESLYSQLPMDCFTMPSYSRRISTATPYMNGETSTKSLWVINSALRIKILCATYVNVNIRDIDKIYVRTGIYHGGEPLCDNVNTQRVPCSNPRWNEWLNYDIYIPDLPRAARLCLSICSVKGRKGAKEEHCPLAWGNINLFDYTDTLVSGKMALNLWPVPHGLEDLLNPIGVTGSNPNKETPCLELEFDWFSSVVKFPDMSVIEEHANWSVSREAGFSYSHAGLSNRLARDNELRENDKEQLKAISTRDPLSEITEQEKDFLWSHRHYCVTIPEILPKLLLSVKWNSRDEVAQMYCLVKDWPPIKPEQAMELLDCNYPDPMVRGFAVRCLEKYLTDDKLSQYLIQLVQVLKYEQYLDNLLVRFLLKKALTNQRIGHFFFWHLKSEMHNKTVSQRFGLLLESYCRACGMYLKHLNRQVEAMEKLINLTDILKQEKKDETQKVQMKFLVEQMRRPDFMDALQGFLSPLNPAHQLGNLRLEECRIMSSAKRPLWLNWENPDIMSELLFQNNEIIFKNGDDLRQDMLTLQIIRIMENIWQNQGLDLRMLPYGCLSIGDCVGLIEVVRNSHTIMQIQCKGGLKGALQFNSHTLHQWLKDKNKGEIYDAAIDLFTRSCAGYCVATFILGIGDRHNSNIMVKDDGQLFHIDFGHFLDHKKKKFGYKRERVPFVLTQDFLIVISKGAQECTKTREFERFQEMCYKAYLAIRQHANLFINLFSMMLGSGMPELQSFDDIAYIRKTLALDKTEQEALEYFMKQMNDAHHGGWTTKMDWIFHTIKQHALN

[5] = biological target: Serine/threonine-protein kinase PAK 1 (Homo sapiens) (UniProt Q13153); experiment: Inhibition of PAK1 assessed as residual activity at 1 uM
Serine/threonine-protein kinase PAK 1 (Homo sapiens), sequence (Q13153 whole entry): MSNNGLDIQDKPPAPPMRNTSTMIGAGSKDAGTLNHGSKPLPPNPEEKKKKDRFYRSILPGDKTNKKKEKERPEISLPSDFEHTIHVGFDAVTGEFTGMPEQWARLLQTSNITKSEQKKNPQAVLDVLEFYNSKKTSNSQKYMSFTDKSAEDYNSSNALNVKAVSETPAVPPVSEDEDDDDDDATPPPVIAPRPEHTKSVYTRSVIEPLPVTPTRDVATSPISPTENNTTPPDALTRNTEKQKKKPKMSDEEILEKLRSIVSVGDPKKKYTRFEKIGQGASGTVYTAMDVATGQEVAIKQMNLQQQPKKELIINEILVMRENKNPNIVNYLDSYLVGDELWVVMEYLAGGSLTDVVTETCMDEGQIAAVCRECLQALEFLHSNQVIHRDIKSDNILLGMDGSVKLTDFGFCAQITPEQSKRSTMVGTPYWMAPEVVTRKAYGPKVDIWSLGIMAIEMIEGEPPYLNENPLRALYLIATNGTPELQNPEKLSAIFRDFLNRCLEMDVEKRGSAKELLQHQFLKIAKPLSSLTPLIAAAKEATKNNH

[6] = Inhibition of p70S6K assessed as residual activity at 1 uM by scintillation counter in presence of gamma-P32 ATP
Procedure, shortened: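 p70S6K (20 nM) was preincubated with inhibitor at RT in 20 mM MOPS, 30 mM MgCl2, 0.8 μg/μL BSA, 5% DMSO, pH 7.0, with S6 kinase/Rsk2 peptide (3.6 μM). After 15 min, ATP was added to 100 μM with γ-32P ATP and run 30 min. Product was captured on P81 paper, washed with phosphoric acid, and counted by scintillation. Remaining activity was measured at 1 μM, mean of n = 3.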

[7] = biological target: RAF proto-oncogene serine/threonine-protein kinase (Homo sapiens) (UniProt P04049); experiment: Inhibition of CRAF assessed as residual activity at 1 uM by ELISA based kinase assay
RAF proto-oncogene serine/threonine-protein kinase (Homo sapiens), sequence (P04049 whole entry, the tested form may be a part): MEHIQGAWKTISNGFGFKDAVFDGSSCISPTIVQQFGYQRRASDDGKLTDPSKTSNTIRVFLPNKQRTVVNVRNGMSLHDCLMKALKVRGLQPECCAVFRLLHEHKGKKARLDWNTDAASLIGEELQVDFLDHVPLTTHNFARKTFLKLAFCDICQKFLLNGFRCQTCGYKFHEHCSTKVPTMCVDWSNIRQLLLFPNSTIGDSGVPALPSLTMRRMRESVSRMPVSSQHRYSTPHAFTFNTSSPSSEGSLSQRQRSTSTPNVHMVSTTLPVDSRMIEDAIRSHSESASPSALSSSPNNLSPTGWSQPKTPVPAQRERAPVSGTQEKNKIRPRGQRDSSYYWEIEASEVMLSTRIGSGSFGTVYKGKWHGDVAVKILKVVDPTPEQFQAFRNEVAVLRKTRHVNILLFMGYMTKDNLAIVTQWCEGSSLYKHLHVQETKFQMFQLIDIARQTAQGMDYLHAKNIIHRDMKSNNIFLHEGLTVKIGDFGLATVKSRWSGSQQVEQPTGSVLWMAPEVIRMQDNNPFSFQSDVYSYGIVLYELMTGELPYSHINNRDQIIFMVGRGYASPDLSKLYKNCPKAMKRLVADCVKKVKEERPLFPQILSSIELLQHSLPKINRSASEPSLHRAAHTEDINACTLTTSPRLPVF
Procedure, shortened: (§2)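 Single-point ELISA kinase assay at 1 μM inhibitor, reading phospho-MEK on immobilized GST-MEK-His. CRAF at 20–30 nM enzyme with 100 μM ATP; BRAF WT or V600E kinase domain (Sf9-expressed, 6xHis) under the same assay conditions. Remaining activity reported as mean of n = 3.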

[8] = biological target: Serine/threonine-protein kinase pim-1 (Homo sapiens) (UniProt P11309); experiment: Inhibition of PIM1 assessed as residual activity at 1 uM
Serine/threonine-protein kinase pim-1 (Homo sapiens), sequence (P11309 whole entry, looked up): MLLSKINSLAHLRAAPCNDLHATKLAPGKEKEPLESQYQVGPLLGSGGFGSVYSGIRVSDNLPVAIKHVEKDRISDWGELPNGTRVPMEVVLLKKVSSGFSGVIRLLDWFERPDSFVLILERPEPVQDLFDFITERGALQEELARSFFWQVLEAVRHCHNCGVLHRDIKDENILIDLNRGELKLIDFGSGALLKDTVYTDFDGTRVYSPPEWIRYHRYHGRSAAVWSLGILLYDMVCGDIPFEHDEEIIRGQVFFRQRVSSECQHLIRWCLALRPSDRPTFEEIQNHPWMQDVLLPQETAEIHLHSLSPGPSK

[9] = tested on: Serine/threonine-protein kinase B-raf (Homo sapiens), P15056 [V600E]; experiment: Inhibition of B-Raf V600E mutant-mediated MEK phosphorylation in human 451LU cells by Western blotting
Serine/threonine-protein kinase B-raf (Homo sapiens), P15056 [V600E], sequence (P15056 whole entry V600E): as the sequence (P15056 whole entry) above, with V600E counted along it

[10] = biological target: T1, Serine/threonine-protein kinase B-raf; experiment: Inhibition of human 6x-His tagged wild type BRAF expressed in Sf9 cells assessed as residual activity at 1 uM by ELISA based kinase assay; procedure, shortened: as §2
FF2508 = experiment: Antiproliferative activity against human FF2508 cells by MTS assay; type: functional, cell-based
Procedure, shortened: (§3)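 451Lu melanoma cells were grown in DMEM with 5% FBS, and primary melanocytes (FOM) and fibroblasts (FF) were taken from neonatal foreskin epidermis. Cells were seeded at 5000/well, left to adhere overnight, then exposed to rising compound doses or DMSO for 72 h. Read-out was MTS absorbance at 490 nm, normalized to DMSO wells. At least 4 wells per condition; experiment done in triplicate.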

[11] = Inhibition of GSK3 assessed as residual activity at 1 uM
[12] = tested on: Serine/threonine-protein kinase B-raf (Homo sapiens), P15056 [V600E]; experiment: Inhibition of human 6x-His tagged BRAF V600E mutant expressed in Sf9 cells assessed as residual activity at 1 uM by ELISA based kinase assay; procedure, shortened: as §2
Homo sapiens [13] = species on record: Homo sapiens; experiment: Antiproliferative activity against human 451LU cells harboring BRAF V600E mutant by MTS assay; type: functional, cell-based; procedure, shortened: as §3
FOM = experiment: Antiproliferative activity against human FOM cells by MTS assay; type: functional, cell-based; procedure, shortened: as §3
[14] = biological target: Phosphatidylinositol 4,5-bisphosphate 3-kinase catalytic subunit gamma isoform (Homo sapiens) (UniProt P48736); experiment: Inhibition of PI3Kgamma assessed as residual activity at 1 uM

Serine/threonine-protein kinase B-raf (Homo sapiens, UniProt P15056, V600E), sequence (P15056 2-766 V600E limits assumed): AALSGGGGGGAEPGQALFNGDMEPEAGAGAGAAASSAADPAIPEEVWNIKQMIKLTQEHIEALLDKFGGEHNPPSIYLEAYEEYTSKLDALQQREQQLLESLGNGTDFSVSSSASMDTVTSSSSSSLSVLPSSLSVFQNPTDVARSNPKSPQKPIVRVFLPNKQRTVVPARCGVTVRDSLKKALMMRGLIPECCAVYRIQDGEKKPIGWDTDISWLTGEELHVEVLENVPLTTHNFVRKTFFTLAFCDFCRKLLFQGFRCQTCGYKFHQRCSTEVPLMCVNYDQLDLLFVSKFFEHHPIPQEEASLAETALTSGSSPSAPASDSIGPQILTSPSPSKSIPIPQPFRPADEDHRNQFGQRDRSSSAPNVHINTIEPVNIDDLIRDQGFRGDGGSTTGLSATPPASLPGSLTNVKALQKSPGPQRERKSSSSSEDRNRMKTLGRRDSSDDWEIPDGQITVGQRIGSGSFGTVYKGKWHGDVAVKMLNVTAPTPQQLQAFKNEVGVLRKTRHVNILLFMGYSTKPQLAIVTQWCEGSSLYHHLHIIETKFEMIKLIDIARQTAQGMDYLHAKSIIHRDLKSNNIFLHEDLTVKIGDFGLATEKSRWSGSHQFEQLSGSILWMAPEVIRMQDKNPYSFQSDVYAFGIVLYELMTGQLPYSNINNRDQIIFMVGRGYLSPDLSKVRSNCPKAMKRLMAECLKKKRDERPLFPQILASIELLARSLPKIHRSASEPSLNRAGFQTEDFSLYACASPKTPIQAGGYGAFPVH

Row | IC50 [1] [nM] | IC50 [2] [nM] | SMILES | other results
1 | 6100 | 9000 | O=S(=O)(Nc1ccc(O)c2ccccc12)c1cccs1 | 
2 | 1600 | 2100 | CCCCCCCCCCS(=O)(=O)Nc1cc(Sc2nnc[nH]2)c(O)c2ccccc12 | 
3 | 800 | 2000 | Oc1c(C(Nc2cccnc2)c2ccsc2)ccc2cccnc12 (stereo not drawn) | Ratio IC50 (Homo sapiens [3]): 2
4 | 900 | 4000 | COc1ccc(C(c2ccc3cccnc3c2O)N2CCOCC2)cc1 (stereo not drawn) | Ratio IC50 (Homo sapiens [3]): 2
5 | 700 | 3000 | COc1cc(C(Nc2ccccn2)c2cc(Cl)c3cccnc3c2O)cc(Br)c1O (stereo not drawn) | Ratio IC50 (Homo sapiens [3]): 2
6 | 720 | 1660 | CCCCCCCCS(=O)(=O)Nc1cc(Sc2nnc[nH]2)c(O)c2ccccc12 | 
7 | 320 | 340 | O=S(=O)(Nc1cc(Br)c(O)c2ccccc12)c1cccs1 | 
8 | 720 | 1470 | O=S(=O)(Nc1cc(Sc2cnn[nH]2)c(O)c2ccccc12)c1cccs1 | 
9 |  | 800 | Oc1c(C(Nc2ccccn2)c2ccco2)cc(Cl)c2cccnc12 (stereo not drawn) | 
10 | 670 | 680 | O=C1CCC(=O)N1c1ccc(F)c(S(=O)(=O)Nc2cc(Sc3ncn[nH]3)c(O)c3ccccc23)c1F | 
11 | 120 | 170 | O=S(=O)(Nc1cc(Sc2ncc[nH]2)c(O)c2ccccc12)c1cccs1 | Ratio IC50 (Homo sapiens [3]): 2
12 | 520 | 590 | O=S(=O)(Nc1cc(Sc2ncn[nH]2)c(O)c2ccccc12)c1c(F)c(F)c(F)c(F)c1F | 
13 | 140 | 270 | CC(=O)N1CCc2cc(S(=O)(=O)Nc3cc(Sc4nc[nH]n4)c(O)c4ccccc34)ccc21 | 
14 | 210 | 190 | O=S(=O)(Nc1cc(Sc2nc[nH]n2)c(O)c2ccccc12)c1ccc(C(F)(F)F)cc1 | 
15 | 190 | 230 | O=C1C(Sc2ncn[nH]2)=C/C(=N\S(=O)(=O)c2cccs2)c2ccccc21 | 

The next lines start with the molecule.

Row | SMILES | IC50 [1] [nM] | IC50 [2] [nM] | other results
16 | O=S(=O)(Nc1cc(Cl)c(O)c2ccccc12)c1cccs1 | 380 | 450 | 
17 | Cc1cc(C)c2c(=O)n(C(=O)c3cccs3)sc2n1 | 600 | 400 | 
18 | O=S(=O)(Nc1cc(Sc2ncn[nH]2)c(O)c2ccccc12)c1ccc(-c2ccccc2)cc1 |  |  | Activity [4]: 75%; Activity [5]: 75%; Activity [6]: 75%; Activity [7]: 60%; Activity [8]: 75%; inhibition [9]: Active; Activity [10]: < 10%; Activity (FF2508): inactive; Activity [11]: 75%; Activity [12]: < 10%; Activity (Homo sapiens [13]): Active; Ratio IC50 (Homo sapiens [3]): 2; Activity (FOM): inactive; Activity [14]: 75%
19 | CC(=O)Nc1ccc(S(=O)(=O)Nc2cc(Sc3nc[nH]n3)c(O)c3ccccc23)cc1 | 140 |  | 
20 | O=S(=O)(Nc1cc(Sc2ccccn2)c(O)c2ccccc12)c1cccs1 | 190 | 350 | 
21 | O=S(=O)(Nc1cc(Sc2ncn[nH]2)c(O)c2ccccc12)c1c(F)ccc(N(Cc2ccccc2)Cc2ccccc2)c1F | 3600 | 5800 | 
22 | O=S(=O)(Nc1cc(Sc2nnc[nH]2)c(O)c2ccccc12)c1ccc(-c2ccccc2)cc1 | 80 | 220 | 
23 | O=S(=O)(Nc1cc(Sc2ccccc2)c(O)c2ccccc12)c1cccs1 | 280 | 570 | 
24 | Cn1nnnc1Sc1cc(NS(=O)(=O)c2cccs2)c2ccccc2c1O | 250 | 320 | 
25 | O=C(/C=C/S(=O)(=O)c1ccc(Cl)cc1)c1ccc(F)cc1 | 300 | 900 | Ratio IC50 (Homo sapiens [3]): 2
26 | CC(=O)Nc1ccc(S(=O)(=O)Nc2cc(Sc3ncn[nH]3)c(O)c3ccccc23)cc1 |  |  | Ratio IC50 (Homo sapiens [3]): 2
27 | O=S(=O)(Nc1cc(Sc2nc[nH]n2)c(O)c2ccccc12)c1ccc2ccccc2c1 | 150 | 400 | 
